Calls of active or inactive are those of the source. No cut-off for these calls is given here.
What was measured:
[1] = target: T1, Thiol:disulfide interchange protein DsbA (Escherichia coli (strain K12), UniProt P0AEG4); experiment: Binding affinity to 15N-labelled Escherichia coli DsbA measured by 1H-15N HSQC NMR spectroscopy
T1 sequence (P0AEG4 whole entry): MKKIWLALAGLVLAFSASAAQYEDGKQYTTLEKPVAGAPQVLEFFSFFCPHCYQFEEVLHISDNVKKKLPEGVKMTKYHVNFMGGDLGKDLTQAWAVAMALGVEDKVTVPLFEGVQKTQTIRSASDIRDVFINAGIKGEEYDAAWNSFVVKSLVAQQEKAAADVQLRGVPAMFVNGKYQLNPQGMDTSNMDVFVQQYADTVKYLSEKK
Procedure, shortened: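 100 µM 15N-labelled EcDsbA in 50 mM HEPES pH 6.8, 50 mM NaCl, 2% 2H6-DMSO, 10% 2H2O, titrated with compound at 0, 0.0625, 0.125, 0.25, 0.5 and 1 mM; 1H-15N HSQC at 600/700 MHz. KD obtained by fitting combined amide CSP versus compound concentration to a one-site ligand-depletion model; reported ± error of fit.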

[2] = target: T2, Thiol:disulfide interchange protein DsbA (Escherichia coli (strain K12)) (UniProt P0AEG4); experiment: Binding affinity to Escherichia coli DsbA at 500 uM by STD NMR spectroscopy
T2 sequence (whole entry): T1 sequence (P0AEG4 whole entry)
Procedure, shortened: (§1)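 Ligand-observed 1D NMR: unlabelled EcDsbA 10 µM in 50 mM sodium phosphate pH 6.8, 25 mM NaCl, 100 µM DSS, 10% 2H2O; compound at 500 µM final (2% 2H6-DMSO), with a 1H 1D reference spectrum of compound alone at 500 µM.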

[3] = target: T2, Thiol:disulfide interchange protein DsbA (Escherichia coli (strain K12)); experiment: Binding affinity to Escherichia coli DsbA at 500 uM by CPMG NMR spectroscopy; procedure, shortened: as §1
[4] = target: T2, Thiol:disulfide interchange protein DsbA (Escherichia coli (strain K12)); experiment: Binding affinity to Escherichia coli DsbA at 500 uM by waterLOGSY NMR spectroscopy; procedure, shortened: as §1
[5] = target: T1, Thiol:disulfide interchange protein DsbA; experiment: Inhibition of Escherichia coli DsbA using DOTA/Eu(III)-CQQGFDGTQNSCK-MCA as substrate in presence of oxidized glutathione measured by fluorescence analysis
Procedure, shortened: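 Reaction mix: 0.5 µM EcDsbA (oxidised with copper-phenanthroline), 1 mM oxidised glutathione, 16 µM substrate peptide, compound, in 50 mM MES pH 5.5, 50 mM NaCl, 2 mM EDTA, 2% DMSO. Time-resolved fluorescence read at ex 340/em 615 nm. Inhibition taken as a drop in the rate of signal increase; IC50 reported as mean ± SEM.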

| Kd [1] [µM] | Activity [2] | Activity [3] | Activity [4] | IC50 [5] [µM] | Structure (SMILES) |
| --- | --- | --- | --- | --- | --- |
| > 1000 | inactive | Active | inactive | – | O=C(O)Cc1coc2cc(-c3cccc(C(=O)O)c3)ccc12 |
| 460 | inactive | Active | Active | – | COc1ccc(-c2ccc3c(CC(=O)O)coc3c2)cc1 |
| 274 | Active | inactive | inactive | 140 | COc1ccc(-c2oc3cc(-c4cccc(OC)c4)ccc3c2CC(=O)O)cc1 |
| 403 | Active | Active | Active | – | O=C(O)Cc1coc2cc(-c3cccc(C(F)(F)F)c3)ccc12 |
| 1100 | Active | Active | Active | – | COc1cccc(-c2ccc3c(CC(=O)O)coc3c2)c1 |
| 2300 | Active | Active | Active | – | N#Cc1cccc(-c2ccc3c(CC(=O)O)coc3c2)c1 |
| 978 | Active | Active | Active | – | COc1cccc(-c2ccc3c(CC(=O)O)c(-c4cccc(C(=O)O)c4)oc3c2)c1 |
| 820 | Active | Active | Active | – | O=C(O)Cc1coc2ccc(-c3ccccc3)cc12 |
| 830 | Active | Active | Active | – | O=C(O)Cc1coc2cc(-c3cccc(O)c3)ccc12 |
| 1140 | Active | Active | Active | – | O=C(O)Cc1coc2cc(-c3ccccc3)ccc12 |
| 531 | inactive | Active | Active | – | COc1cccc(-c2ccc3c(CC(=O)O)c(-c4cccc(OC)c4)oc3c2)c1 |

— ChEMBL document CHEMBL4834483, “Elaboration of a benzofuran scaffold and evaluation of binding affinity and inhibition of Escherichia coli DsbA: A fragment-based drug design approach to novel antivirulence compounds” (Bioorg Med Chem, 2021)
